The source made the active and inactive calls. The rule behind the calls is not given here.
Experiments:
[1] = Anticlonogenic activity against human THP1 cells assessed as inhibition of colony formation of cells at 0.5 uM measured after 13 days relative to control; assay type: functional; conditions: THP-1, […]
Outline: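 THP-1 cells (RPMI, 10% FBS, 2 mM L-glutamine, 37°C, 5% CO2) plated at 250 cells/plate in enriched methylcellulose medium with compound at 0.5 µM for 13 days.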

[2] = biological target: T1, Lysine-specific histone demethylase 2 (Homo sapiens, UniProt Q8NB78); test: Inhibition of KDM1B (unknown origin)
T1 sequence (Q8NB78 whole entry): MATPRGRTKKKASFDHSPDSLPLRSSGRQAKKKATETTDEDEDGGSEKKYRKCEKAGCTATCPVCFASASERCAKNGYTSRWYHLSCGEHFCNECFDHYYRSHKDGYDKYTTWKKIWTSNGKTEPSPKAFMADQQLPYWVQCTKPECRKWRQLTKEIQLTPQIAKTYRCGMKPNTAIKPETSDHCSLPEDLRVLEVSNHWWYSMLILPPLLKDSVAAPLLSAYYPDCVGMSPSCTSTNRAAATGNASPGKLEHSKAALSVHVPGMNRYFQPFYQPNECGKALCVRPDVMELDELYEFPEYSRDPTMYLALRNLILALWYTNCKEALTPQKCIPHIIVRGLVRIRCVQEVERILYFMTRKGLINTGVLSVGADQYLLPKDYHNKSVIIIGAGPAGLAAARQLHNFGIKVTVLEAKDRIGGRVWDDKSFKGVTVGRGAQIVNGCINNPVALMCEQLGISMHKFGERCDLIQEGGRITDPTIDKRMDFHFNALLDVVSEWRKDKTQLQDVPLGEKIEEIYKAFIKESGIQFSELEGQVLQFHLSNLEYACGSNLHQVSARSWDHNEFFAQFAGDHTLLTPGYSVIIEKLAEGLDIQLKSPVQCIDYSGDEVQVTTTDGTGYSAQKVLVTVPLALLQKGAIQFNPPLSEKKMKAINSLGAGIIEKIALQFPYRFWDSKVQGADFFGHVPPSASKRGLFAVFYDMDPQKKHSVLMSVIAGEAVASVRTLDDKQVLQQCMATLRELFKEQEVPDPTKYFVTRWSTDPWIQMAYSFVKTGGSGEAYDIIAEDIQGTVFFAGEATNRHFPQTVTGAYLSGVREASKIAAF

[3] = Anticlonogenic activity against 129sv mouse APL blast cells assessed as inhibition of colony formation of cells at 0.25 uM measured after 7 days relative to control; assay type: functional; conditions: 168 h
[4] = biological target: Lysine-specific histone demethylase 1A (Homo sapiens) (UniProt O60341); test: Inhibition of KDM1A in human NB4 cells assessed as increase in GFI1B mRNA expression at biochemical IC50 measured after 24 hrs by RT-PCR analysis relative to control; assay type: cell-based; conditions: NB-4
[5] = biological target: Lysine-specific histone demethylase 1A (Homo sapiens) (UniProt O60341); test: Inhibition of KDM1A in human NB4 cells assessed as increase in CD11b mRNA expression at biochemical IC50 measured after 24 hrs by RT-PCR analysis relative to control; assay type: cell-based; conditions: NB-4
LSD1/CoREST complex = LSD1/CoREST complex (Homo sapiens, UniProt O60341); test: Inhibition of human recombinant KDM1A/CoREST expressed in Escherichia coli using mono-methylated H3-K4 peptide as substrate assessed as H2O2 release preincubated for 15 mins followed by substrate addition measured for 12 mins by fluorescence-based microplate reader analysis
Outline: (§1)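 Human recombinant KDM1A/CoREST, KDM1B, MAO A and MAO B used as enzyme sources; compounds incubated with the enzyme and results expressed as IC50.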

THP-1 [6] = test: Induction of differentiation of human THP1 cells assessed assessed as alteration in morphology of colonies after 13 days by May Grunwald-Giemsa staining based assay; assay type: functional, cell-based
Outline: (§2)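 THP-1 cells cultured 13 days in semisolid methylcellulose with compound at 0.5 µM; colony morphology imaged, and cells recovered at end of culture examined as May Grunwald-Giemsa-stained cytospin preparations.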

THP-1 [7] = test: Induction of differentiation of human THP1 cells after 13 days by cytospin assay; assay type: functional, cell-based; outline: as §2
[8] = biological target: T2, Amine oxidase [flavin-containing] A (Homo sapiens, UniProt P21397); test: Inhibition of human recombinant MAOA expressed in Pichia pastoris preincubated for 15 mins measured after 30 mins by bioluminescent-coupled assay; outline: as §1
T2 sequence (P21397 whole entry): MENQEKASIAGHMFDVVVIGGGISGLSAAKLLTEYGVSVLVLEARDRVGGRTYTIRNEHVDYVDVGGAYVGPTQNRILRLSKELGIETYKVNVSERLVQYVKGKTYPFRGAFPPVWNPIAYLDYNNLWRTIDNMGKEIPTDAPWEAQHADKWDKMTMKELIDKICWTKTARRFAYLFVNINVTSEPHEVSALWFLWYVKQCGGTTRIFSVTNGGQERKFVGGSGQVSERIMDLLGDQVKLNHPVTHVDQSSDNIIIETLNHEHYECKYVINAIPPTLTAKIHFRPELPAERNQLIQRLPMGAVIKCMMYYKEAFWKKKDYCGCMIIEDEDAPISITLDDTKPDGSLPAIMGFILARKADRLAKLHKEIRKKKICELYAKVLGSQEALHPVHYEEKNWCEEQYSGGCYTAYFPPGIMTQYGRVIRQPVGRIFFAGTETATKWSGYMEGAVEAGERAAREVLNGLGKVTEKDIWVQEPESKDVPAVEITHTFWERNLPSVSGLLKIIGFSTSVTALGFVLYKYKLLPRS

[9] = Antitumor activity against 129SvEv mouse APL blast cells implanted in nonirradiated 129SvEv mouse assessed as increase in survival of leukemic mouse at 0.0125 mg/kg, ip administered for 5 days per week for 2 weeks by Kaplan-Meier plot analysis relative to vehicle control; assay type: functional
Outline: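 One million leukemic blasts from 129SvEv mice given iv to non-irradiated syngeneic recipients; groups of at least 6 mice randomized. Dosing began once blasts appeared in peripheral blood (about day 10). Drug dissolved in 40% PEG 400 in 5% glucose and given ip. Survival compared with the vehicle group by Kaplan–Meier analysis.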

[10] = Antitumor activity against 129SvEv mouse APL blast cells implanted in nonirradiated 129SvEv mouse assessed as increase in survival of leukemic mouse at 27 mg/kg, po administered for 5 days per week for 2 weeks by Kaplan-Meier plot analysis relative to vehicle control; assay type: functional
Outline: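 Gavage in 40% PEG 400 in 5% glucose began once peripheral-blood blasts appeared (about day 10). Survival analysed by Kaplan–Meier versus vehicle. Separate arm for GFI1B: spleen cells taken after 3 days of dosing, qRT-PCR normalized to TBP.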

[11] = Cmax in CD1 mouse at 15 mg/kg, po administered as single dose; assay type: ADME, organism-based; parameters: dose 15 mg/kg, route oral; conditions: in vivo
Outline: (§3)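 Single dose to CD1 mice: 5 mg/kg iv in 5% glucose with 10% tween 80, or 15 mg/kg orally in 5% glucose with 40% PEG. Plasma parameters derived from concentration–time profiles.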

[12] = Oral bioavailability in CD1 mouse at 15 mg/kg administered as single dose; assay type: ADME, organism-based; conditions: in vivo; outline: as §3
[13] = Half life in CD1 mouse at 5 mg/kg, iv administered as single dose; assay type: ADME, organism-based; conditions: in vivo; outline: as §3
[14] = Clearance in CD1 mouse at 5 mg/kg, iv administered as single dose; assay type: ADME, organism-based; conditions: in vivo; outline: as §3
Mus musculus [15] = test: Toxicity in nonirradiated 129SvEv mouse implanted with 129SvEv mouse APL blast cells assessed as change in body weight at 27 mg/kg, po administered for 5 days per week for 2 weeks measured during compound dosing; assay type: organism-based; conditions: in vivo
[16] = biological target: T3, Amine oxidase [flavin-containing] B (Homo sapiens, UniProt P27338); test: Inhibition of human recombinant MAOB expressed in Pichia pastoris preincubated for 15 mins measured after 30 mins by bioluminescent-coupled assay; outline: as §1
T3 sequence (P27338 whole entry): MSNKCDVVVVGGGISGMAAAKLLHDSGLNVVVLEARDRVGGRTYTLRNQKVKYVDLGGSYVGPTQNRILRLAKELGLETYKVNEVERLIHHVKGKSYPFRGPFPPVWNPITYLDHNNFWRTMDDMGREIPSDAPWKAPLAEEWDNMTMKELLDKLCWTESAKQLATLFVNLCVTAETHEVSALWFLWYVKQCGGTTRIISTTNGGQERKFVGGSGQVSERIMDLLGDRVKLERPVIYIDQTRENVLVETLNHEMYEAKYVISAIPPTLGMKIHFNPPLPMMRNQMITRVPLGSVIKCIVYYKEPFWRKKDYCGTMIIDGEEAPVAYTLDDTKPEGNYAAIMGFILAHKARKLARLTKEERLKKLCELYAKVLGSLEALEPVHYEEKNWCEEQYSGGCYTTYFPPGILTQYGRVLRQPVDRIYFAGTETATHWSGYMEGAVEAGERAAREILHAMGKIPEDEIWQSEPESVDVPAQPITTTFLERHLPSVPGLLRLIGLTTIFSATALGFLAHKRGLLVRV

[17] = AUC (0 to infinity) in CD1 mouse at 15 mg/kg, po administered as single dose; assay type: ADME, organism-based; parameters: dose 15 mg/kg, time infinity, route oral; conditions: in vivo; outline: as §3
[18] = AUC (0 to infinity) in CD1 mouse at 5 mg/kg, iv administered as single dose; assay type: ADME, organism-based; parameters: dose 5 mg/kg, time infinity, route intravenous; conditions: in vivo; outline: as §3
Mus musculus [19] = test: Terminal volume of distribution in CD1 mouse at 5 mg/kg, iv administered as single dose; assay type: ADME, organism-based; conditions: in vivo; outline: as §3
[20] = Cmax in CD1 mouse at 5 mg/kg, iv administered as single dose; assay type: ADME, organism-based; parameters: dose 5 mg/kg, route intravenous; conditions: in vivo; outline: as §3
[21] = Tmax in CD1 mouse at 15 mg/kg, po administered as single dose; assay type: ADME, organism-based; conditions: in vivo; outline: as §3

SMILES	inhibition at 0.5 µM [1]	IC50 [2]	inhibition at 0.25 µM [3]	fold change (FC) [4]	fold change (FC) [5]	IC50 (LSD1/CoREST complex)	IC50 [8]	IC50 [16]	also measured
N[C@@H]1C[C@H]1c1ccc(NC(=O)c2ccccc2)cc1	8%	58.3 µM	73%						
CN1CCN(c2ccc(C(=O)Nc3ccc([C@H]4C[C@@H]4N)cc3)cc2)CC1				3	3.1	0.23 µM			
CN1CCN(c2ccc(C(=O)Nc3ccc([C@@H]4C[C@H]4N)cc3)cc2)CC1 [listing 1 of 2 here]						0.084 µM			
N[C@H]1CC[C@H](N[C@@H]2C[C@H]2c2ccccc2)CC1	58%	43.4 µM	84%	7	5.1		48.4 µM		Activity (THP-1 [6]): Active; Activity (THP-1 [7]): Active; Activity [9]: 14%
CN1CCN(c2ccc(C(=O)Nc3ccc([C@@H]4C[C@H]4N)cc3)cc2)CC1 [listing 2 of 2 here]				4.2	3.9				
Cl.N[C@@H]1C[C@H]1c1ccc(NC(=O)c2cccc(N3CCOC3=O)c2)cc1 (racemic)	51%	12.6 µM	79%	4.3	2.9	0.028 µM	0.0905 µM	80.2 µM	Activity [10]: 15%; Cmax [11]: 1.14 µM; bioavailability [12]: 55.8%; half-life [13]: 1.92 h; Activity (THP-1 [6]): Active; Activity (THP-1 [7]): Active; clearance [14]: 2.98 L/h/kg; Activity (Mus musculus [15]): Non-toxic; AUC(0-inf) [17]: 7.12 µM·h; AUC(0-inf) [18]: 4.62 µM·h; Vz/F (Mus musculus [19]): 8.45 L/kg; Cmax [20]: 3.65 µM; Tmax [21]: 0.667 h
N[C@@H]1C[C@H]1c1ccc(NC(=O)c2ccc(-c3ccoc3)cc2)cc1 (racemic)		51 µM				0.0225 µM	0.04 µM	0.087 µM	
N[C@@H]1C[C@H]1c1ccc(NC(=O)c2ccc(N3CCOC3=O)cc2)cc1 (racemic)						0.0335 µM	0.0297 µM	1.6 µM	

— ChEMBL document CHEMBL3779820, “Discovery of a Novel Inhibitor of Histone Lysine-Specific Demethylase 1A (KDM1A/LSD1) as Orally Active Antitumor Agent” (J Med Chem, 2016)
